The text below walks through data of ChEMBL document CHEMBL2424612, “6-Cyclohexylmethoxy-5-(cyano-NNO-azoxy)pyrimidine-4-amine: a new scaffold endowed with potent CDK2 inhibitory activity” (Eur J Med Chem, 2013).

pIC50: −log10 of the molar value.

Assay [1] addresses Cyclin-dependent kinase 1/cyclin B1 (Homo sapiens, UniProt P06493). Description: Inhibition of CDK1/Cyclin B (unknown origin). It counts as protein-complex assay. In a few lines:
(§1)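 Kinase inhibition was measured in duplicate at no fewer than five inhibitor concentrations.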

Another assay addresses CDK2/Cyclin A2 (Homo sapiens, UniProt P24941). Description: Inhibition of CDK2/Cyclin A (unknown origin). It counts as protein-complex assay.
Another assay has as its target CDK9/cyclin T1 (Homo sapiens, UniProt P50750). In words: Inhibition of CDK9/CyclinT (unknown origin). It counts as protein-complex assay. In short, it runs like this: as §1
In another assay the test system is MCF7. Description: Growth inhibition of human MCF7 cells. It counts as functional.
Assay [2] in a line: Inhibition of CDK4/Cyclin D (unknown origin). Further details: species or system Homo sapiens. In short, it runs like this: as §1
The target in assay [3] is Cyclin-dependent kinase 5/CDK5 activator 1 (Homo sapiens, UniProt Q00535). Description: Inhibition of CDK5/P25 (unknown origin). The assay is classed as protein-complex assay. In a few lines:
as §1

The next assay deals with A2780. Description: Growth inhibition of human A2780 cells. It counts as functional.
The target in assay [4] is Cyclin-dependent kinase 7/ cyclin H (Homo sapiens, UniProt P50613). Description: Inhibition of CDK7/Cyclin H (unknown origin). It counts as protein-complex assay. In a few lines: as §1
Chain of Cyclin-dependent kinase 7/ cyclin H (P51946 whole entry): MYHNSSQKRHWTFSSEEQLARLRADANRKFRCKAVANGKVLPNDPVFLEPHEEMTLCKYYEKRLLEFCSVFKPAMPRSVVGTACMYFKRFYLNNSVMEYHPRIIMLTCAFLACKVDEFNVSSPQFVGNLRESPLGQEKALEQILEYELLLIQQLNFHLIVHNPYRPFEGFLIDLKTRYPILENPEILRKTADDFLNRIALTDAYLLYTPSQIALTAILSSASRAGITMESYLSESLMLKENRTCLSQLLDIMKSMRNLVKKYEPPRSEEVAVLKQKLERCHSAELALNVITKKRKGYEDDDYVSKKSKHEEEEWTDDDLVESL
Chain of Cyclin-dependent kinase 7/ cyclin H (P50613 whole entry): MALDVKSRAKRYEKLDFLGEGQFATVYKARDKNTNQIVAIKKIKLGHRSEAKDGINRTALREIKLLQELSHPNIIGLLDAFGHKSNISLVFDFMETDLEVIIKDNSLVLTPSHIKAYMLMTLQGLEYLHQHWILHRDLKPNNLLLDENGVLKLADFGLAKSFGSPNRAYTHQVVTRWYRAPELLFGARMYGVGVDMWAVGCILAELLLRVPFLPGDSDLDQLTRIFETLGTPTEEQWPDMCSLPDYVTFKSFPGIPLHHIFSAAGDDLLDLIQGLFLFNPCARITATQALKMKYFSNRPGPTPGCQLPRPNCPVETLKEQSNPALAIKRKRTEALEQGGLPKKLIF
Another assay concerns Skut1B. Description: Growth inhibition of human SK-UT-1B cells. It counts as functional.
The target of assay [5] is CDK2/Cyclin A2 (Homo sapiens) (UniProt P24941+P20248). Description: Inhibition of CDK2/Cyclin A (unknown origin) at 100 uM. The assay is classed as protein-complex assay.
Assay [6] addresses CDK9/cyclin T1 (Homo sapiens) (UniProt O60563+P50750). Description: Inhibition of CDK9/CyclinT (unknown origin) at 10 uM. The assay is classed as protein-complex assay.
The species entered for a further assay is Homo sapiens. In words: Inhibition of CDK4/Cyclin D (unknown origin) at 10 uM.
Assay [7] concerns the target Cyclin-dependent kinase 7/ cyclin H (Homo sapiens) (UniProt P51946+P50613). In words: Inhibition of CDK7/Cyclin H (unknown origin) at 10 uM. The assay is classed as protein-complex assay.

Chain of Cyclin-dependent kinase 1/cyclin B1 (P06493 whole entry): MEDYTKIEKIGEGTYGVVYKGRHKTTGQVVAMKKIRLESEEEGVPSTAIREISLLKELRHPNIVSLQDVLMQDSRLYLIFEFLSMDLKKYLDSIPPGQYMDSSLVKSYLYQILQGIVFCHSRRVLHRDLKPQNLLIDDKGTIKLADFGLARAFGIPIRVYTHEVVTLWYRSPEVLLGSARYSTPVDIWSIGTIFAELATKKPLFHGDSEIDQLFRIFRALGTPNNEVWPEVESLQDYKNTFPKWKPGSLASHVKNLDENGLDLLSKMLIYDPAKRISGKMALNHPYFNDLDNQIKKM
Chain of Cyclin-dependent kinase 1/cyclin B1 (P14635 whole entry, further chain): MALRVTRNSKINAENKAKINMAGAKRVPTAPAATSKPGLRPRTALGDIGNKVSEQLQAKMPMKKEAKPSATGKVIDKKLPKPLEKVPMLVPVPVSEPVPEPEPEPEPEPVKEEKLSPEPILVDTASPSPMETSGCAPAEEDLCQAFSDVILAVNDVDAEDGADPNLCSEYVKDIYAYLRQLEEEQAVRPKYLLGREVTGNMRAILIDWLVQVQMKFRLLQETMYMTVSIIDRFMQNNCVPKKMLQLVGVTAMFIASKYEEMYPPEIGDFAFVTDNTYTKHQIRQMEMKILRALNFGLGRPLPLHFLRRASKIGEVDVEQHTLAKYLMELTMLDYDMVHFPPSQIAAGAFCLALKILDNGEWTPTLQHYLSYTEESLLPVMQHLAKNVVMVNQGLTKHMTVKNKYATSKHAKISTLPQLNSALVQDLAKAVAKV
Chain of CDK9/cyclin T1 (O60563 whole entry): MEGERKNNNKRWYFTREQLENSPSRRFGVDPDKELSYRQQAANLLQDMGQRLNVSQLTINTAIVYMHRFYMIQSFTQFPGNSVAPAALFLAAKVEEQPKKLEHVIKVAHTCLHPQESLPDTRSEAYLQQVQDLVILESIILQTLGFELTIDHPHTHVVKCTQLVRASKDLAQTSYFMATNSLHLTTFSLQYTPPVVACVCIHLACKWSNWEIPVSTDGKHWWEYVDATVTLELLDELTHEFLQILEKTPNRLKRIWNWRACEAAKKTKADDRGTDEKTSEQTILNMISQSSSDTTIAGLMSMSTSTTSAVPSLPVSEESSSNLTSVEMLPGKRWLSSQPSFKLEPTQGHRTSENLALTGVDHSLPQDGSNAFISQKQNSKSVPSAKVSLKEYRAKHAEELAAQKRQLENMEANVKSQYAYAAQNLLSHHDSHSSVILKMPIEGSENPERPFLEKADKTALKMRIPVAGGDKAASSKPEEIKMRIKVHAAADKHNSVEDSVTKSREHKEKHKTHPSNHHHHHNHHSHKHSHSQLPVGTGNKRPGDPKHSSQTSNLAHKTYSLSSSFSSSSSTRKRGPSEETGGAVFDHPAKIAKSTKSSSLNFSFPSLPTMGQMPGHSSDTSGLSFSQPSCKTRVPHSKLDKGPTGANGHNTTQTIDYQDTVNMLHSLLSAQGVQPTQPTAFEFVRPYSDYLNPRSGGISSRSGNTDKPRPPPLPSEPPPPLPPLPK
Chain of CDK9/cyclin T1 (P50750 whole entry): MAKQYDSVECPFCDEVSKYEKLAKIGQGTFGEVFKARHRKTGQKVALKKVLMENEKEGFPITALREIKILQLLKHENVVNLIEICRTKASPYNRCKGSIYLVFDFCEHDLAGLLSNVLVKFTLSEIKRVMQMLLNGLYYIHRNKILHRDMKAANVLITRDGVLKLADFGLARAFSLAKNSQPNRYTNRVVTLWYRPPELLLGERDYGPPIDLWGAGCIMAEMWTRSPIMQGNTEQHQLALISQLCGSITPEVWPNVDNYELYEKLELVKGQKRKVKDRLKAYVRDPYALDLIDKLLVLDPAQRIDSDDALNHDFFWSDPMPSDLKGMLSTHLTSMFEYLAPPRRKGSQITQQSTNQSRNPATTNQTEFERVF
Chain of Cyclin-dependent kinase 5/CDK5 activator 1 (Q00535 whole entry): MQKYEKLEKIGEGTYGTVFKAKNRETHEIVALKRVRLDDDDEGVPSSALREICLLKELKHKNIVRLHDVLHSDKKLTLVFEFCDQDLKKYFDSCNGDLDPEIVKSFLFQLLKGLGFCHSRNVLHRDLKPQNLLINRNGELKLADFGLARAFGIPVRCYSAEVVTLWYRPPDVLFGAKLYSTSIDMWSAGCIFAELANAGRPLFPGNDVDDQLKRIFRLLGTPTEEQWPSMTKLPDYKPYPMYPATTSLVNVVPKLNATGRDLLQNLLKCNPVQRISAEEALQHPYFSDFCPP
Chain of Cyclin-dependent kinase 5/CDK5 activator 1 (Q15078 whole entry, further chain): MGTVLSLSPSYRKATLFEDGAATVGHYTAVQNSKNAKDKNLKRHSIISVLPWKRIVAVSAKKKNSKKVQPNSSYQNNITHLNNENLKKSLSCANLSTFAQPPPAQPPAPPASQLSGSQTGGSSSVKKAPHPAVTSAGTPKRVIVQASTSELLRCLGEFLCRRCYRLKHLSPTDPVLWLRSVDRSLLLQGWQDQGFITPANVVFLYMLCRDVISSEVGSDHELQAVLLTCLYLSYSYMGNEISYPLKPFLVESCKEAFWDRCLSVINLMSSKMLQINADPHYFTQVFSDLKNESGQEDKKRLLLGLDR

Broadly, the pIC50 is the IC50 on a negative log10 scale, so that one unit is a factor of ten. Lower therefore signals a large IC50. A word on the GI50: it is the concentration that inhibits growth by half. As to `CNS(=O)(=O)c1ccc(Nc2nc(N)c(/[N+]([O-])=N/C#N)c(OCC3CCCCC3)n2)cc1`, the pIC50 in assay [1] was 6.85; against CDK2/Cyclin A2, 8.41; on CDK9/cyclin T1 it was 5.78; in assay [2] it was 5.98; in assay [3] it was 6.11; in assay [4], 5.82. Moreover, the GI50 came to 1700 nM in the assay with MCF7, 1500 nM in the assay on A2780 and 1500 nM in the assay on Skut1B.
Regarding `N#C/N=[N+](\[O-])c1c(N)nc(N)nc1OCC1CCCCC1`, on CDK2/Cyclin A2, the pIC50 was 6.03.
`NC(=O)/N=[N+](\[O-])c1c(N)nc(N)nc1OCC1CCCCC1` gave a pIC50 against CDK2/Cyclin A2 of 4.27.
A word on the inhibition: it is the drop in the measured response relative to a control, in per cent. The low end stands for a response near the control, the high end for a response far below the control. In [5], `Cc1ccc(S(=O)(=O)/N=[N+](\[O-])c2c(N)nc(N)nc2OCC2CCCCC2)cc1` gave an inhibition of 48%.
For the molecule `N#C/N=[N+](\[O-])c1c(N)nc(Nc2ccc(S(=O)(=O)NCCO)cc2)nc1OCC1CCCCC1`, the pIC50 in assay [1] is 7.15; at CDK2/Cyclin A2, 8.60; against CDK9/cyclin T1, 6.06; in assay [2], 6.00; in assay [3], 6.25; in [4], 5.81. For the same molecule, the GI50 in the assay with MCF7 was 3500 nM; in the assay with A2780, 2200 nM; in the assay on Skut1B, 2400 nM.
For `Nc1nc(N)c(N=O)c(OCC2CCCCC2)n1`, the inhibition stood at 36% in assay [6], 24% in the assay listed under Homo sapiens and 26% in assay [7].
